Assay results published in ChEMBL document CHEMBL3526053, “Species-dependent uptake of glycylsarcosine but not oseltamivir in Pichia pastoris expressing the rat, mouse, and human intestinal peptide transporter PEPT1” (Drug Metab Dispos, 2012).

What was measured:
Format in all cases: ADME
[1] = target: T1, Solute carrier family 15 member 1 (Mus musculus, UniProt Q9JIP7); assay: Drug uptake in Pichia pastoris GS115 expressing mouse recombinant PEPT1 at 5 uM after 30s by dual-channel liquid scintillation counting analysis in presence of valacyclovir relative to control; conditions: in vivo, 0.5 min
T1 sequence (Q9JIP7 whole entry): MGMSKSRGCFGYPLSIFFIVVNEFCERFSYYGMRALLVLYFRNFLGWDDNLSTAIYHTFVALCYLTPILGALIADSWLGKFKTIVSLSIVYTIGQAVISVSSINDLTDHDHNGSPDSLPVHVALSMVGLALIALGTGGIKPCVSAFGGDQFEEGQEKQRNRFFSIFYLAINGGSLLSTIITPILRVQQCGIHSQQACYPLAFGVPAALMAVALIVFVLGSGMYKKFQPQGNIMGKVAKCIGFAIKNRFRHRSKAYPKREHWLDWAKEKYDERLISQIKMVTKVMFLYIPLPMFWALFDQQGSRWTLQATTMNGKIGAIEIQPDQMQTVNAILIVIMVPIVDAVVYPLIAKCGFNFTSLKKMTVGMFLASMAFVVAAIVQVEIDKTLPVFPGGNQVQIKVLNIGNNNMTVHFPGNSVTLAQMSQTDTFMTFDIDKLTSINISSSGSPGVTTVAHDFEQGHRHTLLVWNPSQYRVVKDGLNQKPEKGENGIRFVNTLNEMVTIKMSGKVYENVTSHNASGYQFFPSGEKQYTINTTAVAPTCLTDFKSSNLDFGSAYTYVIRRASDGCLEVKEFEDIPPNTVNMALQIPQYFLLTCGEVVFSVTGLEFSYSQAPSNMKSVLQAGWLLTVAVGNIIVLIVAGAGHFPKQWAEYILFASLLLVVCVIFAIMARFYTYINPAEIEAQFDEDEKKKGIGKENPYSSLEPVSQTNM
Outline: (§1)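 [3H]GlySar 5.0 µM final, 30-s uptake at 24°C in 100 mM potassium phosphate pH 6.5, with or without a potential inhibitor at 10 mM. Cells are methanol-induced transformants. Values are vector-subtracted and expressed as percent of buffer control. Mean ± SE (n=3). ANOVA with Dunnett's test.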

[2] = target: T1, Solute carrier family 15 member 1; assay: Drug uptake in Pichia pastoris GS115 expressing mouse recombinant PEPT1 at 5 uM after 30s by dual-channel liquid scintillation counting analysis in presence of cephradine relative to control; conditions: 0.5 min; outline: as §1
[3] = target: T2, Solute carrier family 15 member 1 (Homo sapiens, UniProt P46059); assay: Drug uptake in Pichia pastoris GS115 expressing human recombinant PEPT1 at 5 uM after 30s by dual-channel liquid scintillation counting analysis in presence of cefazolin relative to control; conditions: 0.5 min; outline: as §1
T2 sequence (P46059 whole entry): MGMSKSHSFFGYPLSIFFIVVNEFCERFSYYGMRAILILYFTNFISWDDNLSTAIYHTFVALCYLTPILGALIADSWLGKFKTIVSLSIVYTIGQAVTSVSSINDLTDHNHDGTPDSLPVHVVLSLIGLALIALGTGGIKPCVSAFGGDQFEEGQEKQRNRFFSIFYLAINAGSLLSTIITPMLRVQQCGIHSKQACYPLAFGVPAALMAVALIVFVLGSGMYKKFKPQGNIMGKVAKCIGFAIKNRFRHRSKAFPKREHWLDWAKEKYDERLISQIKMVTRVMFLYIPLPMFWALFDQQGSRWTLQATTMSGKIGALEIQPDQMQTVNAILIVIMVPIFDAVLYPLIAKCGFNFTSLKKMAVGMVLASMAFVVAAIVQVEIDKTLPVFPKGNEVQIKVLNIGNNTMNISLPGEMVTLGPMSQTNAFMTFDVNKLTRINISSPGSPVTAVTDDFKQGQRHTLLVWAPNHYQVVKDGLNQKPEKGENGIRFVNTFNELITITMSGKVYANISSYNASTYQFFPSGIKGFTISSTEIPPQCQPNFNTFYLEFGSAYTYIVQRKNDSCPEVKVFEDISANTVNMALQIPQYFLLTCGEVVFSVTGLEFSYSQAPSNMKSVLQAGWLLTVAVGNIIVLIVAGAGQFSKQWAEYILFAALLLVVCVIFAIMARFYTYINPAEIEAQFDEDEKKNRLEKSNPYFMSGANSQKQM

[4] = target: T2, Solute carrier family 15 member 1; assay: Drug uptake in Pichia pastoris GS115 expressing human recombinant PEPT1 at 5 uM after 30s by dual-channel liquid scintillation counting analysis in presence of SITS relative to control; conditions: 0.5 min; outline: as §1
[5] = target: T1, Solute carrier family 15 member 1; assay: Drug uptake in Pichia pastoris GS115 expressing mouse recombinant PEPT1 at 5 uM after 30s by dual-channel liquid scintillation counting analysis in presence of SITS relative to control; conditions: 0.5 min; outline: as §1
PEPT1 [6] = target: T3, PEPT1 (Homo sapiens, UniProt P46059); assay: Drug uptake in Pichia pastoris GS115 expressing human recombinant PEPT1 at 5 uM after 30s by dual-channel liquid scintillation counting analysis relative to vector control; conditions: read-out: FC
T3 sequence (P46059 whole entry): T2 sequence (P46059 whole entry)
Outline: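 5.0 µM radiolabelled substrate uptake for 30 s at 24°C in pH 6.5 phosphate buffer by induced transformants. Radioactivity is counted by liquid scintillation and normalised to OD600. Results are compared with pPIC3.5K vector-alone cells. Mean ± SE (n=6).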

PEPT1 [7] = target: T4, PEPT1 (Rattus norvegicus, UniProt P51574); assay: Drug uptake in Pichia pastoris GS115 expressing rat recombinant PEPT1 at 5 uM after 30s by dual-channel liquid scintillation counting analysis relative to vector control; conditions: read-out: FC
T4 sequence (P51574 whole entry): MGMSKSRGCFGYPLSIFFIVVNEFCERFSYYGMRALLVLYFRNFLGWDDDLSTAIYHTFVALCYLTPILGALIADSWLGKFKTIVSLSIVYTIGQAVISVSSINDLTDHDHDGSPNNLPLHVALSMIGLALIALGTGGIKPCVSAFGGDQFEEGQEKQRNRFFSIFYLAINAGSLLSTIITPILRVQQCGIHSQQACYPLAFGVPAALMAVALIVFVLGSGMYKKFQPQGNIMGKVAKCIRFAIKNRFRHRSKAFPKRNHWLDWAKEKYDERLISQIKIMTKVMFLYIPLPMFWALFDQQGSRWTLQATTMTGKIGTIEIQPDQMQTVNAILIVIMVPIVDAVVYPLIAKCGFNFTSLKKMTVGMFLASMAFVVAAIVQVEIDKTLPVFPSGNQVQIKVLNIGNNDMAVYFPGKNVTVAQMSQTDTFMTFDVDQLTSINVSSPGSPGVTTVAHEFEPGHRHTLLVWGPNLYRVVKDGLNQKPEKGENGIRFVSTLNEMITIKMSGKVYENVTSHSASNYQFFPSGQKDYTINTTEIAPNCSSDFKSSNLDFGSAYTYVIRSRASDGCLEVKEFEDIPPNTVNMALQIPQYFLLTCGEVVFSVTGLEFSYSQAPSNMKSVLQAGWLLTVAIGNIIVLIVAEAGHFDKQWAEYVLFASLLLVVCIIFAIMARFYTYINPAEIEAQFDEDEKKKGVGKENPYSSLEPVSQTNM
Outline: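 Rat PEPT1 and vector-only (pPIC3.5K) GS115 yeast, methanol-induced 20-24 hr. Cells were washed and concentrated tenfold in 100 mM phosphate buffer pH 6.5. [3H]GlySar or [14C]oseltamivir final 5.0 µM, 24°C, 30 sec and 5 min. Nonspecific binding was measured at 0°C and zero time. Uptake is given as pmol/OD600 by scintillation counting. Mean ± SE, n=6.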

In the case of [3H]C(C(=O)O)N(C)C(=O)CN (configuration not stated), the Drug uptake [1] is reported as 4.5%, the Drug uptake [2] is reported as 9.8% and the Drug uptake [3] is reported as 81.1%. It also gave a Drug uptake [4] of 127%, a Drug uptake [5] of 86.1% and an uptake ratio at 0.5 min, 5 µM (PEPT1 [6]) of 23. The uptake ratio at 0.5 min, 5 µM (PEPT1 [7]) was 136.
